Assay results as given in ChEMBL document CHEMBL1123129, “Hypolipidemic activity of indan-1,3-dione derivatives in rodents” (J Med Chem, 1985).

What was measured:
Type in all cases: functional
Mus musculus [1] = assay: Compound was evaluated for the hypolipidemic activity in CF1 male mice at a dose of 20 mg/kg per day intraperitoneally for serum cholesterol at 16th day.; conditions: route intraperitoneal
Outline: (§1)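 CF1 male mice (~30 g) were dosed ip daily. Tail-vein blood was collected on day 9 and day 16 between 8:00 and 9:30 a.m. Serum cholesterol was measured by modified Liebermann–Burchard on duplicate 25-µL samples. Triglyceride was measured on day 16 in a separate group, duplicate 50-µL samples. Values are % control, mean ± SD, N = 6; Student's t test.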

Mus musculus [2] = assay: Hypolipidemic activity in CF1 male mice at a dose of 20 mg/kg per day, serum cholesterol measured on the 9th day
Outline: (§2)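 CF1 male mice (~30 g) were given 20 mg/kg per day ip at 11:00 a.m.; N = 6 per group. Tail-vein serum was collected in nonheparinized microcapillaries. Cholesterol was measured on days 9 and 16 by modified Liebermann–Burchard on duplicate 25 µL samples. Triglyceride was measured on day 16 in a separate group, duplicate 50 µL. Values are % control ± SD; Student's t test.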

Mus musculus [3] = assay: Compound was evaluated for the hypolipidemic activity in CF1 male mice at a dose of 20 mg/kg per day intraperitoneally for serum triglyceride at 16th day.; conditions: route intraperitoneal; outline: as §1
Mus musculus [4] = assay: Hypolipidemic activity in CF1 male mice at a dose of 20 mg/kg per day, serum triglyceride measured on the 16th day; outline: as §2
Mus musculus [5] = assay: Hypolipidemic activity in CF1 male mice at a dose of 20 mg/kg per day, serum cholesterol measured on the 16th day; outline: as §2
Mus musculus [6] = assay: Compound was evaluated for the hypolipidemic activity in CF1 male mice at a dose of 20 mg/kg per day intraperitoneally of serum cholesterol at 9th day; conditions: route intraperitoneal; in the assay text read “150 mg/kg” for “20 mg/kg”; outline: as §1

Compound | Control (Mus musculus [1]) | Serum cholesterol, % of control (Mus musculus [2]) | Control (Mus musculus [3]) | Serum triglyceride, % of control (Mus musculus [4]) | Serum cholesterol, % of control (Mus musculus [5]) | Control (Mus musculus [6])
O=C(O)c1ccc(C2C(=O)c3ccccc3C2=O)cc1 | 78% | 95% | 95% | – | – | –
O=C1c2ccccc2C(=O)C1c1ccc2ccccc2c1 | – | 72% | – | 66% | 66% | –
O=C1CC(=O)c2ccccc21 | – | 74% | – | 79% | 60% | –
CCOc1ccc(C2C(=O)c3ccccc3C2=O)cc1 | – | 66% | – | 81% | 59% | –
O=C1c2ccccc2C(=O)C1c1c(Cl)cccc1Cl | – | 71% | – | 61% | 68% | –
CCC1C(=O)c2ccccc2C1=O | – | 63% | – | 63% | 60% | –
CC1C(=O)c2ccccc2C1=O | – | 74% | – | 61% | 58% | –
O=C1c2ccccc2C(=O)C1c1ccc(Cl)cc1Cl | – | 89% | – | 87% | 73% | –
CCCCCC1C(=O)c2ccccc2C1=O | – | 65% | – | 70% | 64% | –
O=C1c2ccccc2C(=O)C1c1ccc(Cl)c(Cl)c1 | – | 93% | – | 89% | 84% | –
Cc1ccc(C2C(=O)c3ccccc3C2=O)c(C)c1 | – | 61% | – | 58% | 54% | –
COc1cccc(C2C(=O)c3ccccc3C2=O)c1 | – | 75% | – | 55% | 67% | –
O=C(O)c1ccccc1C1C(=O)c2ccccc2C1=O | 78% | 79% | 52% | – | – | –
CCCCC1C(=O)c2ccccc2C1=O | – | 74% | – | 63% | 58% | –
O=C1c2ccccc2C(=O)C1c1ccc(-c2ccccc2)cc1 | – | 78% | – | 63% | 64% | –
CCCC1C(=O)c2ccccc2C1=O | – | 68% | – | 52% | 66% | –
Cc1ccccc1C1C(=O)c2ccccc2C1=O | – | 73% | – | 49% | 69% | –
COc1ccc(C2C(=O)c3ccccc3C2=O)c(OC)c1 | – | 89% | – | 87% | 74% | –
O=C1c2ccccc2C(=O)C1c1cccc(Cl)c1 | – | 70% | – | 70% | 60% | –
O=C1c2ccccc2C(=O)C1c1ccccc1Cl | – | 75% | – | 55% | 56% | –
COc1ccc(C2C(=O)c3ccccc3C2=O)cc1OC | – | 75% | – | 66% | 69% | –
Cc1ccc(C2C(=O)c3ccccc3C2=O)cc1 | – | 68% | – | 42% | 65% | –
Cc1cccc(C2C(=O)c3ccccc3C2=O)c1 | – | 75% | – | 51% | 71% | –
COc1ccccc1C1C(=O)c2ccccc2C1=O | – | 79% | – | 48% | 72% | –
O=C1c2ccccc2C(=O)C1c1ccc(Br)cc1 [BROMINDIONE] | – | 72% | – | 66% | 56% | –
CCOC(=O)C(C)(C)Oc1ccc(Cl)cc1 [CLOFIBRATE] | – | – | – | 75% | 87% | 88%
O=C1c2ccccc2C(=O)C1c1ccc(Cl)cc1 [CLORINDIONE] | – | 64% | – | 47% | 63% | –
O=C1c2ccccc2C(=O)C1c1ccccc1 [PHENINDIONE] | – | 64% | – | 60% | 60% | –
